{"data": "Measurements from different studies", "KCNH2": "Voltage-gated inwardly rectifying potassium channel KCNH2 (KCNH2, Homo sapiens, UniProt Q12809)", "note": "pIC50: −log10 of the molar value."}
{"Compound": "COc1nc(-c2cccc(-c3ccccc3)c2C)ccc1CNCCNC(=O)CCCCCCCCCCC(=O)N1CCN(CCNC(=O)c2cc3c(=O)n4cccc(C)c4nc3n(CCc3cccs3)c2=N)CC1", "system": "male Sprague-Dawley rat, plasma", "setting": "intraperitoneal, 4 mg/kg", "quantity": "MRT(0-inf)", "result": "7.2 h"}
{"Compound": "C[C@H]1Oc2cc(cnc2N)-c2c(nn(C)c2C#N)CN(C)C(=O)c2ccc(F)cc21", "system": "Sprague-Dawley rat, plasma", "setting": "intravenous, 1 mg/kg, single dose", "quantity": "MRT(0-inf)", "result": "4.96 h"}
{"Compound": "NC(=O)c1ncn([C@@H]2O[C@H](CO)[C@@H](O)[C@H]2O)n1", "tested on": "RD", "assay": "cell growth or viability, MTT", "quantity": "CC50", "result": "104 µM"}
{"Compound": "O=C(O)COc1cccc(-c2nc(Nc3ccc4[nH]ncc4c3)c3ccccc3n2)c1", "tested on": "Bile salt export pump (ABCB11, Homo sapiens, UniProt O95342)", "assay": "transporter uptake, inhibitor, radiometric", "quantity": "pIC50", "result": 4.32}
{"Compound": "COc1cc(N)c(Cl)cc1C(=O)NC1CCN(CCCOc2ccc(F)cc2)CC1OC (centres unmarked)", "tested on": "KCNH2", "assay": "ion current, inhibitor, patch clamp", "system": "HEK293", "setting": "1 nM, pH 7.4", "quantity": "inhibition", "result": "8.73%"}
{"Compound": "O=C(COc1ccc(Cl)cc1)NC12CC(c3nnc([C@H]4C[C@@H](OC(F)(F)F)C4)o3)(C1)C2", "system": "human, plasma", "setting": "oral, 800 mg, single dose, fasted, healthy volunteers", "quantity": "Tmax", "result": "36 h"}
{"Compound": "CC(C)n1ncc2c(C(=O)NCC3(C)CNC3)cc(C3CC3)nc21", "tested on": "RD", "assay": "cell growth or viability, neutral red", "quantity": "CC50", "result": "> 100 µM"}
{"Compound": "CC(=O)N1CCC(C(=O)N2CCN3C(=O)c4cc(-c5ccccc5)ccc4NC(=O)C3C2)CC1 (centres unmarked)", "tested on": "KCNH2", "assay": "ion current, inhibitor, patch clamp", "system": "HEK293", "setting": "1 µM", "quantity": "inhibition", "result": "5.6%"}
{"Compound": "CN1C[C@H](COc2nccc3c(NCc4ccco4)cc(Cl)nc23)OC1=O", "tested on": "KCNH2", "assay": "ion current, inhibitor", "system": "HEK293", "setting": "1 µM", "quantity": "inhibition", "result": "8.8%"}
{"Compound": "CC(C)n1cc(C#N)c2cc(-n3cc(C(=O)O)cn3)ccc21", "system": "human, plasma", "setting": "oral, 100 mg, single dose, fasted, healthy volunteers", "quantity": "Tmax", "result": "2.99 h"}
{"Compound": "CCOC(=O)C1=C(CN2CCC[C@@H]2C(=O)Nc2ccc(B(O)O)cc2)NC(c2nccs2)=N[C@H]1c1ccc(F)cc1Br", "tested on": "KCNH2", "assay": "ion current, inhibitor, patch clamp", "system": "HEK293", "setting": "100 µM, pH 7.4", "quantity": "inhibition", "result": "94.8%"}
{"Compound": "O=C(Cn1ccnc1[N+](=O)[O-])NCc1ccccc1", "tested on": "LLC-MK2", "assay": "cell growth or viability", "quantity": "CC50", "result": "257 µg/mL"}
{"Compound": "COc1cccc(OC)c1-c1cc(C(=O)NC2(C(=O)O)C3CC4CC(C3)CC2C4)nn1-c1ccc(C(=O)N(C)CCCN(C)CCCN(C)C(=O)CN2CCN(CC(=O)[O-])CCN(CC(=O)[O-])CCN(CC(=O)[O-])CC2)cc1C(C)C.[177Lu+3] (centres unmarked)", "tested on": "HT-29", "system": "stomach", "setting": "7 days, tumour-bearing", "quantity": "tracer uptake", "result": "0.09 %ID/g"}
{"Compound": "COc1ccc2c(c1)CN(C(=O)CCN1CCC(Cc3ccccc3)CC1)CC[S@@+]2[O-]", "system": "male human, plasma", "setting": "intravenous, 0.4 mg/kg, healthy volunteers", "quantity": "Tmax", "result": "0 h"}
{"Compound": "N[C@H]1C(O)O[C@H](CO)[C@@H](O)[C@@H]1O (some centres unmarked)", "tested on": "Caco-2", "assay": "cell growth or viability, CCK-8", "setting": "20 mM", "quantity": "viability", "result": "101%"}
{"Compound": "COc1cc(N)c(Cl)cc1C(=O)NC1CCN(CCCOc2ccc(F)cc2)CC1OC (centres unmarked)", "tested on": "KCNH2", "assay": "ion current, inhibitor, patch clamp", "system": "HEK293", "setting": "50 nM", "quantity": "inhibition", "result": "60.7%"}
{"Compound": "Cn1c(=O)c2[nH]cnc2n(C)c1=O", "system": "male Sprague-Dawley rat, plasma", "setting": "intravenous, 11.25 mg/kg", "quantity": "MRT(0-inf)", "result": "6.51 h"}
